What all share (assay type): cell-based
The target in assay [1] is Sodium-dependent serotonin transporter (Homo sapiens, UniProt P31645). As to the kind of experiment: In vitro inhibition of [3H]citalopram binding to human serotonin transporter expressed in human HEK293 cells. The method in brief:
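Membranes from HEK-293 cells stably expressing hSERT, grown in DMEM with 10% FBS and Geneticin. 30-70 µg membrane protein incubated 2 h at room temperature with [3H]citalopram in 53 mM Tris, 126 mM NaCl, 5.3 mM KCl, pH 7.9. Competitor at 12 concentrations, 10^-13 to 10^-5 M, in triplicate. Filtration through PEI-soaked GF/B filters; Ki from competition curves, at least two separate assays.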

The target in assay [2] is Sodium-dependent noradrenaline transporter (Homo sapiens, UniProt P23975). Briefly: In vitro inhibition of [3H]nisoxetine binding to norepinephrine transporter expressed in human kidney cells. The method in brief:
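HEK-293 membranes stably expressing hNET (30-70 µg protein) incubated 4 h at 4 °C with [3H]nisoxetine in 53 mM Tris, 320 mM NaCl, 5.3 mM KCl, pH 7.4. Competitor dissolved in 1:1 ethanol/5 mM HCl, 12 concentrations from 10^-13 to 10^-5 M, triplicate. Cold-buffer termination, vacuum filtration on GF/B; Ki calculated from competition curves.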

The target of assay [3] is Sodium-dependent dopamine transporter (Homo sapiens, UniProt Q01959). As to the kind of experiment: In vitro inhibition of [3H]WIN-35428 binding to human dopamine transporter expressed in canine kidney cells. The method in brief: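 Membranes from MDCK cells stably expressing hDAT, grown to confluency in DMEM with 10% FBS and Geneticin, harvested in PBS/0.53 mM EDTA, homogenized, pelleted at 43 000g. Membranes (30-70 µg protein) incubated 1 h at room temperature in 42 mM sodium phosphate, 320 mM sucrose, pH 7.4, with 2.0 nM [3H]WIN 35,428; competitor 10^-13 to 10^-5 M, 12 concentrations, triplicate; GF/B filtration; Ki.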
Sodium-dependent dopamine transporter, sequence (Q01959 whole entry): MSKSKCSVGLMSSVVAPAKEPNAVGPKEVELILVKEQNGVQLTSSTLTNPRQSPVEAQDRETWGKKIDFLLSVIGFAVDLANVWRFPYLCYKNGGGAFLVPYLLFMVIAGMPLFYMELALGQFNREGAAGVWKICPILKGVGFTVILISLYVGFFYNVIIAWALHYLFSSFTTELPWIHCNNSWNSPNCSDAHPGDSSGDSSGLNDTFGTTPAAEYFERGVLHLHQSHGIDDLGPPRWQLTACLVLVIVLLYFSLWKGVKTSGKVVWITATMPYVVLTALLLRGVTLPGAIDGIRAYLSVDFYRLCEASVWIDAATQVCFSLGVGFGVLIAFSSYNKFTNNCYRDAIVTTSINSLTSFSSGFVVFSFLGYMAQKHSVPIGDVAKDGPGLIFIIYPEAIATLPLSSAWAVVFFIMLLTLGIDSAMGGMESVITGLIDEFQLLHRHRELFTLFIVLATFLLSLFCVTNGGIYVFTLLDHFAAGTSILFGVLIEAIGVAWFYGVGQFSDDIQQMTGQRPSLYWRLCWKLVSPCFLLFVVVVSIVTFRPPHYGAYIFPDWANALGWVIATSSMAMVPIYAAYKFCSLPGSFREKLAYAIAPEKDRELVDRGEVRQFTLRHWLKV

In general, Ki refers to a dissociation constant, usually derived from enzyme kinetics or from competition with a known ligand. A high value points to weaker binding.

Sodium-dependent serotonin transporter, sequence (P31645 whole entry): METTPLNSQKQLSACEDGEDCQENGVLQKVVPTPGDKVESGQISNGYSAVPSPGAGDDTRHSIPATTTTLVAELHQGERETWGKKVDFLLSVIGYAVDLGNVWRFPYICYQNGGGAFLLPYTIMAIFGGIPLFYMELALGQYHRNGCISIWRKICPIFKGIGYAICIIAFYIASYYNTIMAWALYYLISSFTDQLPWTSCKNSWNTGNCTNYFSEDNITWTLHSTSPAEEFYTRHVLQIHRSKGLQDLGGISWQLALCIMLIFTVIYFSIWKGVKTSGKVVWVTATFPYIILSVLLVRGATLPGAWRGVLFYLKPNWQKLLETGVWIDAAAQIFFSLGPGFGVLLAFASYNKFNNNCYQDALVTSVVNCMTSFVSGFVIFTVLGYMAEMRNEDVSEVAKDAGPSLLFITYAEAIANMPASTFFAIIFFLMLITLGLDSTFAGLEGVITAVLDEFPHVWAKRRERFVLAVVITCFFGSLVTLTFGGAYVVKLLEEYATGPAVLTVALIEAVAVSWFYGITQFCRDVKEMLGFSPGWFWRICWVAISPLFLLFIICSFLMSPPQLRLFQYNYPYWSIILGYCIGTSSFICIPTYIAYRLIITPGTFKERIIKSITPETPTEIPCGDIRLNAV
Sodium-dependent noradrenaline transporter, sequence (P23975 whole entry): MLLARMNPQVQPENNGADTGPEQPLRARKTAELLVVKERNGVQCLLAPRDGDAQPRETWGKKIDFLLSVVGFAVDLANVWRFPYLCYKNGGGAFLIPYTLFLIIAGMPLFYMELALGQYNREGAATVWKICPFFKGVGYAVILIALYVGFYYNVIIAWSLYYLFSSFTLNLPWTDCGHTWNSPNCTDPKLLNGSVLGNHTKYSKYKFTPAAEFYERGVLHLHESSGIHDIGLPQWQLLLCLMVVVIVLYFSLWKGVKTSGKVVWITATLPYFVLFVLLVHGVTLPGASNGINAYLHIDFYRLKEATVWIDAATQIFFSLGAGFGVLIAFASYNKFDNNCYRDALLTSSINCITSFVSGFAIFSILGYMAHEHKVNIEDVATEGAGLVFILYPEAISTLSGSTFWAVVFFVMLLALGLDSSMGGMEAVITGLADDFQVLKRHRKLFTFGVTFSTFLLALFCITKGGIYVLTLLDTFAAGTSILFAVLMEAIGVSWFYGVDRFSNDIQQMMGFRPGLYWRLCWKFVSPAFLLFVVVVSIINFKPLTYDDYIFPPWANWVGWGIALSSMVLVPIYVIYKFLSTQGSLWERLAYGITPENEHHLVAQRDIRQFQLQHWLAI

On to `CN(C)Cc1ccccc1Sc1ccc(CCO)cc1N`, for which the Ki in assay [1] is 50.6 nM; in assay [2], 194 nM; in assay [3] it was above 1000 nM.

As to `CN(C)Cc1ccccc1Sc1ccc(CCF)cc1N`, the Ki in assay [1] was 8.5 nM; in assay [2] it was above 5000 nM; in assay [3], above 5000 nM.

Regarding `CCc1ccc(Sc2ccccc2CN(C)C)c(N)c1`, the Ki is 0.49 nM in assay [1], 370 nM in assay [2] and above 2000 nM in assay [3].

As to `CCc1ccc(Sc2ccccc2CNC)c(N)c1`, the Ki in assay [1] was 2.04 nM; in assay [2], 445 nM; in assay [3], above 1000 nM.

As for `CN(C)Cc1ccccc1Sc1ccccc1N`, the Ki stood at 1.59 nM in assay [1], 4.95 nM in assay [2] and 279 nM in assay [3].

For `C=Cc1ccc(Sc2ccccc2CN(C)C)c(N)c1`, the results for the Ki in assay [1], in assay [2] and in assay [3] were 1.12 nM, 269 nM and 962 nM, respectively.

`CN(C)Cc1ccccc1Sc1ccc(CO)cc1N`: the Ki in assay [1] is 0.57 nM; in assay [2], 303 nM; in assay [3] it was above 1000 nM.

For the compound `CNC(=O)c1ccccc1Sc1ccc(C)cc1[N+](=O)[O-]`, the Ki in assay [1] is 1.94 nM; in assay [2], 191 nM; in assay [3], 698 nM.

Take `CNC(=O)c1ccccc1Sc1ccccc1[N+](=O)[O-]`: the Ki in assay [1] amounted to 83.4 nM; in assay [2], 37.5 nM; in assay [3], 969 nM.

In the case of `Cc1ccc(Sc2ccccc2CN(C)C)c(N)c1`, the Ki amounted to 0.25 nM in assay [1], 61 nM in assay [2] and 532 nM in assay [3].

On to `CN(C)Cc1ccccc1Sc1ccc(I)cc1N`, for which affinity in assay [1] was put at a Ki of 0.013 nM.

As to `CNCc1ccccc1Sc1ccc(CO)cc1N`, the Ki in assay [1] is 15.1 nM; in assay [2] it was 484 nM; in assay [3] it was above 1000 nM.

Consider `CN(C)Cc1ccccc1Sc1ccc(CCCF)cc1N`, for which the Ki in assay [1] is 8.55 nM; in assay [2], 219 nM; in assay [3] it was above 5000 nM.

As for `CN(C)Cc1ccccc1Sc1ccc(CCCO)cc1N`, the Ki in assay [1] was 92.3 nM; in assay [2] it was 108 nM; in assay [3], above 5000 nM.

The record behind these values is ChEMBL document CHEMBL1140286, “Synthesis, in vitro characterization, and radiolabeling of N,N-dimethyl-2-(2'-amino-4'-substituted-phenylthio)benzylamines: potential candidates as selective serotonin transporter radioligands” (J Med Chem, 2005).
